Test results as given in ChEMBL document CHEMBL1124344, “5-Piperazinylalkyl-2(3H)-oxazolones with neuroleptic activity” (J Med Chem, 1989).

Assays:
Canis familiaris = assay: Antagonistic activity against apomorphine-induced emesis, after 5 hour of peroral administration in dogs; format: functional; details: Canis lupus familiaris, po
In short: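 Male and female dogs pretreated orally, then challenged with apomorphine 0.3 mg/kg sc. Complete protection from vomiting for 30 min after apomorphine is the criterion. ED50 is the dose protecting 50% of dogs, per Janssen's method.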

Rattus norvegicus [1] = assay: Activity to evoke catalepsy, after 5 hour of peroral administration in rats; format: functional; details: po
In short: (§1)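 Rats fasted overnight and given oral doses in arabic gum suspension (10 mL/kg), 1 h before screening or 1 and 5 h before profile testing. Forelegs placed on a horizontal bar 7 cm high, three times at 5-min intervals. Immobility of at least 15 s counts as catalepsy. ED50 is the dose giving catalepsy in 50% of rats, by probit analysis. Parenthetical entries give the maximal dose and percent activity.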

Mus musculus [2] = assay: Suppression of aggressive behavior, after 1 hour of peroral administration in mouse; format: functional; details: po
In short: (§2)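 Male mice made aggressive by isolation in individual black cages for about 1 month plus weekly testosterone cyclopentylpropionate 250 mg/kg sc; pairs preselected for attack on a nonisolated male within 15 min. Oral dosing (arabic gum, 10 mL/kg) 1 or 5 h before test, overnight fast. ED50 = dose suppressing aggression in 50% of animals, probit analysis.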

Mus musculus [3] = assay: Inhibition against apomorphine-induced climbing, after 1 hour of peroral administration in mouse; format: functional; details: po
In short: (§3)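 Mice were dosed orally (gum arabic suspension, 10 mL/kg, fasted), then given apomorphine 1 mg/kg sc and placed in cylindrical cages with vertical metal bars. Climbing was scored 0 for four paws on the floor, 1 for forefeet on the wall, 2 for four paws on the wall. ED50 is the dose halving the control score.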

Mus musculus [4] = assay: Inhibition of spontaneous motor activity in mouse, by administering perorally; format: functional; details: po
In short: (§4)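 Mice fasted overnight, then dosed orally with compound (weighed as base) suspended in arabic gum, 10 mL/kg, with vehicle controls; 1 h pretreatment for screening tests, 1 or 5 h for others. Groups of five; locomotor activity counted 10 min in photocell activity cage, at least two groups per dose. ED50 = dose giving 50% inhibition versus controls, by probit analysis.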

Rattus norvegicus [5] = assay: Antagonistic activity against apomorphine-induced stereotypy, after 5 hour of peroral administration in rats; format: functional; details: po
In short: (§5)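 Male rats fasted overnight and given oral doses in arabic gum suspension (10 mL/kg) 1 h, or 1 and 5 h, before challenge. Apomorphine 3 mg/kg iv, with stereotypy observed 20 min later. ED50 is the dose inhibiting stereotypy in 50% of rats, per Janssen's method. Parenthetical entries give the maximal dose and percent activity.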

Mus musculus [6] = assay: Inhibition against apomorphine-induced turning, after 1 hr of peroral administration in mouse; format: functional; details: po
In short: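 Mice were lesioned unilaterally with intranigrostriatal 6-hydroxydopamine (20 µg). At 7 days, strong contraversive turners 15 min after apomorphine 2 mg/kg ip were selected. A week later they were dosed orally and rechallenged. Fewer than six full rotations in 2 min counted as protection. ED50 is the dose protecting 50%.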

Mus musculus [7] = assay: Antagonistic activity against amphetamine-induced Hypermobility in mouse by administering perorally; format: functional; details: po
In short: (§6)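 Male mice in groups of five, fasted overnight, given oral drug in arabic gum suspension (10 mL/kg) 1 or 5 h ahead. Amphetamine 4 mg/kg ip given 30 min after drug. Ten minutes later locomotion is recorded for 15 min in a photocell actophotometer. ED50 is 50% reduction versus control hypermotility, by probit analysis. Parenthetical entries give the maximal dose and percent activity.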

Mus musculus [8] = assay: Antagonistic activity against amphetamine-induced hypermotility, after 5 hour of peroral administration in mouse; format: functional; details: po; in short: as §6
Mus musculus [9] = assay: Suppression of aggressive behavior, after 5 hour of peroral administration in mouse; format: functional; details: po; in short: as §2
Rattus norvegicus [10] = assay: Inhibition against conditioned avoidance response, after 5 hour of peroral administration in rats; format: functional; details: po
In short: (§7)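 Male rats were trained in a shuttle box to avoid grid-floor shock by crossing compartments during a warning period. Dosing was oral as a gum arabic suspension at 10 mL/kg after an overnight fast. Percent inhibition was computed against a pretraining test. ED50 is the dose giving 50% inhibition.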

Mus musculus [11] = assay: Contractile activity in skeletal muscles, after 1 hour of peroral administration in mouse; format: functional; details: Muscle tissue, po
In short: (§8)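 Male mice were placed for 1 h on a 60° inclined wire screen just after dosing and 4 h later. In a second test, trained mice hung by the forepaws from a horizontal 1.8 mm wire 15 cm up; normal mice touch it with a hind paw within 2 s and stay ≥1 min. ED50 is the dose making 50% fall. Dosing was oral in gum arabic suspension at 10 mL/kg after an overnight fast.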

Mus musculus [12] = assay: Inhibition against apomorphine-induced climbing, after 5 hour of peroral administration in mouse; format: functional; details: po; in short: as §3
Mus musculus [13] = assay: Antagonistic activity against amphetamine-induced hypermotility, after 1 hour of peroral administration in mouse; format: functional; details: po; in short: as §6
[14] = Lethal dose in mice (LD50) following i.p. dosing; format: toxicity, organism-based; details: mouse, in vivo, ip
In short: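 Acute toxicity tested in mice by the intraperitoneal route. LD50 is the dose killing 50% of treated mice, computed by Finney probit analysis; values are approximate.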

Mus musculus [15] = assay: Inhibition of spontaneous motor activity, after 1 hour of peroral administration in mouse; format: functional; details: po; in short: as §4
Mus musculus [16] = assay: Contractile activity in skeletal muscles, after 5 hour of peroral administration in mouse; format: functional; details: Muscle tissue, po; in short: as §8
Rattus norvegicus [17] = assay: Antagonistic activity against amphetamine-induced stereotypy, after 1 hour of peroral administration in rats; format: functional; details: po
In short: (§9)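 Male rats dosed orally (arabic gum suspension, 10 mL/kg, fasted overnight) 1 or 5 h beforehand. Amphetamine 7.5 mg/kg iv, with stereotyped movements scored as present or absent 1 h later. ED50 is the dose inhibiting stereotypy in 50% of rats, by probit analysis. Parenthetical entries give the maximal dose and percent activity.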

Rattus norvegicus [18] = assay: Antagonistic activity against amphetamine-induced stereotypy, after 5 hour of peroral administration in rats; format: functional; details: po; in short: as §9
Mus musculus [19] = assay: Inhibition of spontaneous motor activity, after 5 hour of peroral administration in mouse; format: functional; details: po; in short: as §4
Rattus norvegicus [20] = assay: Antagonistic activity against apomorphine-induced stereotypy, after 1 hour of peroral administration in rats; format: functional; details: po; in short: as §5
Mus musculus [21] = assay: Anticonvulsant activity against tryptamine-induced convulsions, after 1 hour of peroral administration in mouse; format: functional; details: po
In short: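 Compounds were dosed as bases suspended in arabic gum at 10 mL/kg orally, after an overnight fast, with vehicle controls. Protection meant no bilateral forepaw clonic seizures or head twitches (tryptamine), or no tonic hind-limb extension (the other two). ED50 is the dose protecting 50%, by probit analysis.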

Mus musculus [22] = assay: Potentiation against pentobarbital-induced sleeping, after 5 hour of peroral administration in mouse; format: functional; details: po
In short: (§10)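 Female mice fasted overnight, dosed orally 1 or 5 h beforehand as arabic gum suspension, 10 mL/kg, with vehicle controls. Subhypnotic pentobarbital 10 mg/kg iv; 3 min later placed on back, effect scored as complete loss of righting reflex for at least 15 s. ED50 = dose producing this in 50% of mice, probit analysis.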

Rattus norvegicus [23] = assay: Inhibition against conditioned avoidance response, after 1 hour of peroral administration in rats; format: functional; details: po; in short: as §7
Mus musculus [24] = assay: Potentiation against pentobarbital-induced sleeping, after 1 hour of peroral administration in mouse; format: functional; details: po; in short: as §10
Rattus norvegicus [25] = assay: Activity to evoke catalepsy, after 1 hour of peroral administration in rats; format: functional; details: po; in short: as §1
Mus musculus [26] = assay: Activity of inclined screen in mouse, after 1 hour of peroral administration in mouse; format: functional; details: po
In short: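 Male mice dosed orally (arabic gum suspension, 10 mL/kg, fasted overnight) 1 or 5 h before testing. Placed for 1 h on a wire screen bent at 60° to the horizontal. Ataxic or miorelaxed mice slide off. ED50 is the dose at which 50% of mice fall, by probit analysis. Ten animals per dose, with vehicle controls.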

SMILES	ED50 (Canis familiaris) [mg/kg]	ED50 (Rattus norvegicus [1]) [mg/kg]	ED50 (Mus musculus [2]) [mg/kg]	ED50 (Mus musculus [3]) [mg/kg]	ED50 (Rattus norvegicus [5]) [mg/kg]	ED50 (Mus musculus [6]) [mg/kg]	ED50 (Mus musculus [8]) [mg/kg]	ED50 (Mus musculus [9]) [mg/kg]	ED50 (Rattus norvegicus [10]) [mg/kg]	ED50 (Mus musculus [12]) [mg/kg]	ED50 (Mus musculus [13]) [mg/kg]	ED50 (Mus musculus [16]) [mg/kg]	ED50 (Rattus norvegicus [17]) [mg/kg]	ED50 (Rattus norvegicus [18]) [mg/kg]	ED50 (Rattus norvegicus [20]) [mg/kg]	ED50 (Mus musculus [21]) [mg/kg]	ED50 (Rattus norvegicus [23]) [mg/kg]	ED50 (Mus musculus [24]) [mg/kg]	ED50 (Rattus norvegicus [25]) [mg/kg]	ED50 (Mus musculus [26]) [mg/kg]	also measured
O=c1[nH]c(-c2ccc(F)cc2)c(CCN2CCN(c3cc(Cl)cc(Cl)c3)CC2)o1 [LODIPERONE]	2.5	24.3	23.8	0.37	106	0.84	1.9	8.5	6.4	0.21	1.5	200	13.5	4.2							ED50 (Mus musculus [4]): 2.7 mg/kg; ED50 (Mus musculus [7]): 1.5 mg/kg; ED50 (Mus musculus [11]): 200 mg/kg; LD50 [14]: > 2000 mg/kg; ED50 (Mus musculus [15]): 2.7 mg/kg; ED50 (Mus musculus [19]): 2.5 mg/kg
CN(C)CCCN1c2ccccc2Sc2ccc(Cl)cc21 [CHLORPROMAZINE]				2	41.6	4.4	2.4	3.1	10.3	2.2	4.1	10.3	19.4	13.6	28.9	3.4	6.8	3.2	10.3	5.4	ED50 (Mus musculus [22]): 3.3 mg/kg; ED50 (Mus musculus [11]): 36.5 mg/kg
COc1ccccc1N1CCN(CCc2oc(=O)[nH]c2-c2ccc(F)cc2)CC1 [ZOLOPERONE]	1.5	21.5	4.7	0.42	60.7	15.9	15	4.7	11.6	4	4	62.5	5.3	12.4	10.4	9.8	3.5	41.1	55.6	91	ED50 (Mus musculus [4]): 4.6 mg/kg; ED50 (Mus musculus [22]): 37.3 mg/kg; ED50 (Mus musculus [7]): 4 mg/kg; LD50 [14]: > 2000 mg/kg; ED50 (Mus musculus [15]): 4.6 mg/kg; ED50 (Mus musculus [19]): 20.3 mg/kg
O=C(CCCN1CCC(O)(c2ccc(Cl)cc2)CC1)c1ccc(F)cc1 [HALOPERIDOL]				0.12	1.8	0.32	0.28	0.29	0.32	0.045	0.12	15	0.27	0.39	1.1	1.1	0.23	7	15.4	6.8	ED50 (Mus musculus [22]): 3.1 mg/kg; ED50 (Mus musculus [15]): 0.16 mg/kg; ED50 (Mus musculus [19]): 0.35 mg/kg
COc1ccccc1N1CCN(CCCC(=O)c2ccc(F)cc2)CC1 [FLUANISONE]	8.6	13.9	6.1	5		14.7	18	20.1	50	15	16.4	50	17.8	50	63.2	12.5	25	20.7	18	49	ED50 (Mus musculus [4]): 7.7 mg/kg; ED50 (Mus musculus [7]): 16.4 mg/kg; ED50 (Mus musculus [11]): 20 mg/kg; LD50 [14]: 180 mg/kg
